High-throughput results as filed in PubChem BioAssay.
This is a sample that favours compounds with a hit; in the whole collection about 2.9% have one here.
ABHD5-PLIN5 inh = ABHD5-PLIN5 interaction inhibitors, primary screen, cell lysate, split luciferase complementation, luminescence; Perilipin-5 (Homo sapiens) + 1-acylglycerol-3-phosphate O-acyltransferase ABHD5 (Homo …; Split G. princeps luciferase complementation, 4 h; inhibition, % at 4 µM; hit rate 0.78% among 360,000; AID 602281, 2012;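 active = inhibition above the mean inhibition across every tested compound plus 3 SD, cut at about 22% in these data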;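 note: 0% = DMSO only wells and the 100% control is not disclosed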
HCV core dimer = inhibitors of HCV core protein dimerization, primary screen, biochemical, TR-FRET, high-throughput | TR-FRET GST/Flag-core106 dimerization, 1536-well | inhibition, % at 5 µM | hit rate 0.33% among 300,000;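 active = inhibition above the mean of all tested compounds plus 3 SD, set per screening campaign, cut at about 45% in these data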
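Assay system: GST-tagged and Flag-tagged HCV core protein residues 1-106 / Times: compound-protein-antibody incubation 4 h at 22.5 °C / Signal: time-resolved FRET, ex 340 nm, em 617 and 671 nm / Evaluation: % inhibition based on acceptor/donor emission ratio / Benchmarks: wells lacking GST-core106 and wells with excess unlabelled core106 / Repeats: singlicate, one well per compound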
APOBEC3G inh = APOBEC3G DNA deaminase inhibitors, primary screen, biochemical, fluorescence, single-stranded DNA substrate, uHTS. DNA dC->dU-editing enzyme APOBEC-3G (Homo sapiens), Q9HC16. recombinant A3G, ssDNA deamination FAM/TAMRA fluorescence. inhibition, % at 20 µM. hit rate 0.28% among 330,000. AID 493012, 2011;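 active = inhibition of at least 40% at 20 µM, with no more than 30% in the related APOBEC3A deaminase screen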;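 note: plate controls were DMSO wells with A3G for no effect and wells lacking A3G enzyme for full effect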
Target sequence (Q9HC16 whole entry, looked up): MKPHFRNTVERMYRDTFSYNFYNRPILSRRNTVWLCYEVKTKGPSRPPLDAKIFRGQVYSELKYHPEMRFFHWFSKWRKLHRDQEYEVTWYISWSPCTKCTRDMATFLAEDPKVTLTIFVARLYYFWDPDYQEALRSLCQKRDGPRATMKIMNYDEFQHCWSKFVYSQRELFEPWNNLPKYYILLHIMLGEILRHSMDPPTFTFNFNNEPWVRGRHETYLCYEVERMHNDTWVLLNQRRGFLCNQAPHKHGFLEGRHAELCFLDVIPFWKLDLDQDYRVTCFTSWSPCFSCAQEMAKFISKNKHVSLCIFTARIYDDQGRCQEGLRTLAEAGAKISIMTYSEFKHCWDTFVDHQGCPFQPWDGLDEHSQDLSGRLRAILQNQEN
HCV NS3 hel inh = inhibitors of HCV NS3 helicase, primary screen, biochemical, Cy5 molecular beacon fluorescence; NS3 helicase DNA unwinding; inhibition, % at 10.9 µM; hit rate 0.56% among 290,000;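 active = inhibition above the mean of all tested compounds plus 3 SD, set per campaign, cut at about 35% in these data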;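 note: 0% = DMSO wells and 100% = thioflavine S control wells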
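Assay system: hepatitis C virus NS3 helicase domain fragment enzyme. Also added: annealed dual-labelled DNA beacon duplex, ATP-started. Timing: 1 h reaction at 25 °C, ATP-initiated. Technique: Cy5 fluorescence at 0 and 60 min, beacon hairpin quenching. Evaluation: % inhibition of unwinding. Replication: one well per compound.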
PRMT1 FP inh = PRMT1 methyltransferase inhibitors, primary screen, biochemical, fluorescence polarization; hit rate 1.3% among 370,000; inhibition, % at 2.79 µM; Protein arginine N-methyltransferase 1 (Homo sapiens), Q99873; recombinant PRMT1, activity-based probe fluorescence polarization; AID 652257, 2013;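 active = inhibition above about 21% made by adding two undisclosed values, limit read from the data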
APOBEC3A inh = APOBEC3A ssDNA deaminase inhibitors, primary screen, selectivity assay for APOBEC3G inhibitor project, biochemical, FAM/TAMRA oligo cleavage fluorescence; DNA dC->dU-editing enzyme APOBEC-3A (Homo sapiens), P31941; AID 493011, 2011; hit rate 0.41% among 330,000; recombinant A3A, FAM/TAMRA ssDNA deamination fluorescence; inhibition, % at 20 µM;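 active = at least 40% inhibition at 20 µM here, with at most 30% in a related deaminase screen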;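 note: plate controls were A3A with DMSO for no effect and wells lacking A3A enzyme for full effect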
A3G conf = APOBEC3G deaminase inhibitor retest, confirmation, biochemical, fluorescence, single-stranded DNA substrate, single concentration | hit rate 72% among 890 | inhibition, % at 20 µM | recombinant A3G ssDNA deaminase, UDG/FAM-TAMRA fluorescence | shares compounds with APOBEC3G inh | AID 493152, 2011;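 active = inhibition reaching a set limit in any replicate at 20 µM, the limit being 80% of the first screen's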
UDG ctr A3G = E. coli UDG inhibitors, confirmation, counter-screen for APOBEC3G inhibitor project, biochemical, single concentration, fluorescence, FAM/TAMRA oligo; shares compounds with APOBEC3G inh; UDG counterscreen; inhibition, % at 20 µM; 710 tested, under 10 active; AID 504715, 2011;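 active = compounds giving 40% or more inhibition at 20 µM in any one of the three replicates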;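 note: plate controls were DMSO wells with UDG and oligo for no effect and DMSO wells lacking both for full effect; inhibitors lower the FAM signal released by uracil excision and alkaline cleavage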
Numbers without * were called inactive; x = not tested or not shown.

SMILES	ABHD5-PLIN5 inh	HCV core dimer	APOBEC3G inh	HCV NS3 hel inh	PRMT1 FP inh	APOBEC3A inh	A3G conf	UDG ctr A3G
COc1ccc(/C=N/n2c(-c3n[nH]c4c3CCC4)n[nH]c2=S)cc1OC	-1.7	-4.3	47.7*	-4.3	-2.1	-0.4	60.6*	-3.3
O=C(CNC(c1ccccc1)c1ccccc1)Nc1ccccc1Br	-0.8	8.4	50.3*	-11.7	2.0	-3.6	-6.4	0.5
Oc1c(Br)cc(/C=N/n2c(-c3ccccc3)n[nH]c2=S)c(O)c1Br	-2.9	x	x	6.9	x	x	x	x
O=S1OC(c2ccccc2)c2cc(Cl)ccc21 (stereo not drawn)	16.8	-31.8	41.5*	x	1.2	5.5	4.0	x
Cc1ccc(/C=N/n2c(-c3ccncc3)n[nH]c2=S)o1	-1.7	-6.6	46.7*	-1.3	-0.5	-3.8	90.3*	-3.2
COc1ccccc1/C=C1\SC(=O)N(CC(=O)NCCCn2ccnc2)C1=O	-11.1	2.7	-0.7	-14.1	2.8	-2.0	x	x
CCOC(=O)C1=C(C)N(c2ccc(OC)cc2)C(=O)/C1=C\c1ccc(O)c(OCC)c1	14.5	2.8	67.3*	18.9	31.8*	0.1	2.5	x
CCC(OC(=O)c1ccc(S(C)(=O)=O)c([N+](=O)[O-])c1)C(=O)NC1C2CC3CC(C2)CC1C3 (stereo not drawn)	7.0	x	x	x	5.5	x	x	x
C=C(C)C(=O)Nc1cccc(C2=NOC3(C2)C[C@H](C(N)=O)N(C(=O)/C=C/C)C3)c1 (stereo partly drawn)	1.9	-86.0	86.3*	x	-1.1	5.6	91.3*	-4.2
COc1ccc(N=C2NC(=O)/C(=C/C=C/c3ccccc3)S2)cc1	0.2	21.5	-6.5	-13.0	-2.4	-6.0	x	x
COc1ccc2c(C)cc3n[nH]c(=S)n3c2c1	-3.7	-2.9	52.4*	11.2	4.6	-7.4	87.1*	-0.9
COC(=O)C1CN(Cc2ccc(OC)cc2)CCS(=O)(=O)N1Cc1cn(CCOC(C)=O)nn1 (stereo not drawn)	x	x	x	x	1.6	x	x	x
C=C(C)C(=O)Nc1cccc(C2=NOC3(C2)C[C@@H](C(N)=O)N(C(=O)/C=C/CC)C3)c1 (stereo partly drawn)	1.6	-67.3	91.4*	x	-0.1	10.9	92.8*	-2.0
Cn1cnnc1SCCNS(=O)(=O)c1cccc([N+](=O)[O-])c1	3.8	-1.0	-2.6	1.7	3.7	0.1	x	x
Cc1ccc(C)c(Cn2cnc3c(cnn3C(C)(C)C)c2=O)c1	5.7	5.0	57.9*	0.6	6.1	1.1	0.3	x
CC(=C/c1ccccc1)/C=N/n1c(-c2ccncc2)n[nH]c1=S	-7.4	3.2	61.4*	-10.1	19.5	-1.7	94.3*	2.4
Clc1ccccc1-c1nn2c(-c3ccncc3)nnc2s1	1.5	7.9	48.9*	-2.4	x	1.0	25.3*	-0.9
Cc1c(/C=N/Nc2ccc(F)cc2)c(O)n(C)c(=O)c1C#N	11.6	-9.3	63.6*	4.2	-0.8	-1.1	-1.0	-3.0
Cc1ccccc1NN=Nc1nc2c([nH]1)c(=O)n(C)c(=O)n2C	0.2	-7.9	x	-2.6	-2.5	x	x	x
O=C(O)/C=C\C(=O)Nc1ccccc1C#Cc1ccccc1	1.4	1.8	-5.6	-1.9	14.5	-5.0	x	x
C[C@H]1CN([C@@H](C)CO)C(=O)CCCn2nncc2CO[C@@H]1CN(C)C(=O)c1ccc2ccn(C)c2c1	3.4	x	x	x	5.6	x	x	x
